{"source": "ChEMBL document CHEMBL4765441", "about": "“Design, synthesis and anti-cancer activity of pyrrole-imidazole polyamides through target-downregulation of c-kit gene expression” (Eur J Med Chem, 2020)", "key": {"dsDNA": {"tested_on": "dsDNA", "assay": "Binding affinity to 5'-AGGGGAGGCGAGGAGGGGCGTGGCCGG-3'/3'-TCCCCTCCGCTCCTCCCCGCACCGGCC-5' dsDNA (unknown origin) at 1:2 DNA:compound ratio by SYBR GOLD staining based EMSA", "format": "nucleic-acid assay", "conditions": "Homo sapiens", "how_it_was_run": "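Target 27-bp c-kit promoter duplex, annealed at 95 °C, then incubated overnight with or without compound in pH 7.4 buffer (10 mM Tris-HCl, 10 mM KCl, 0.1 mM EDTA). Mixtures run on 16% native polyacrylamide gel at 150 V for 3 h. Gels stained with SYBR Gold for 30 min and imaged on a gel documentation system.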"}, "SGC-7901 [1]": {"tested_on": "SGC-7901", "assay": "Inhibition of cell migration in human SGC7901 cells at 1.5 uM incubated for 48 hrs by inverted fluorescence microscope based scratch wound healing assay", "format": "functional", "how_it_was_run": "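20 × 10^4 cells per well grown to 80% confluence. Wound scratched with a pipette tip, washed twice with PBS and photographed under an inverted fluorescence microscope. Cells then held in serum-free medium with compound for 48 h. Migration measured as distance moved from the wound edge; mean ± SD, n = 3.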"}, "SGC-7901 [2]": {"tested_on": "SGC-7901", "assay": "Induction of apoptosis in human SGC7901 cells assessed as necrotic cells at 7.5 uM incubated for 36 hrs by Annexin V-FITC/propidium iodide staining-based flow cytometric analysis (reference value: 0.34 %)", "format": "functional"}, "SGC-7901 [3]": {"tested_on": "SGC-7901", "assay": "Induction of apoptosis in human SGC7901 cells assessed as early apoptotic cells at 15 uM incubated for 36 hrs by Annexin V-FITC/propidium iodide staining-based flow cytometric analysis (reference value: 2.74 %)", "format": "functional"}, "SGC-7901 [4]": {"tested_on": "SGC-7901", "assay": "Induction of apoptosis in human SGC7901 cells assessed as necrotic cells at 15 uM incubated for 36 hrs by Annexin V-FITC/propidium iodide staining-based flow cytometric analysis (reference value: 0.34 %)", "format": "functional"}, "A549 [5]": {"tested_on": "A549", "assay": "Induction of apoptosis in human A549 cells assessed as early apoptotic cells at 7.5 uM incubated for 36 hrs by Annexin V-FITC/propidium iodide staining-based flow cytometric analysis (reference value: 1.41 %)", "format": "functional"}, "A549 [6]": {"tested_on": "A549", "assay": "Induction of apoptosis in human A549 cells assessed as late apoptotic cells at 15 uM incubated for 36 hrs by Annexin V-FITC/propidium iodide staining-based flow cytometric analysis (reference value: 0.41 %)", "format": "functional"}, "SGC-7901 [7]": {"tested_on": "SGC-7901", "assay": "Down regulation of c-kit gene expression in human SGC-7901 cells incubated for 36 hrs by Western blot analysis", "format": "functional, cell-based", "how_it_was_run": "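Cells exposed to compound for 36 h, then lysed in RIPA and protein measured by BCA. 30 units of total protein separated by 10% SDS-PAGE, transferred to PVDF and blocked with 5% BSA. Primary antibodies, with β-tubulin as reference, at 4 °C; secondary 2 h; ECL detection. Bands quantified by densitometry, mean ± SD, n = 3.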"}, "SGC-7901 [8]": {"tested_on": "SGC-7901", "assay": "Down regulation of c-kit mRNA expression in human SGC-7901 cells at 7.5 uM incubated for 36 hrs by Western blot analysis", "format": "functional, cell-based", "conditions": "in the assay text read “RT-PCR analysis” for “Western blot analysis”", "how_it_was_run": "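Cells treated for 36 h. Total RNA quantified by Nanodrop and checked on 1.5% agarose with ethidium bromide. 400 ng RNA per one-step RT-PCR with c-kit-specific primers; reverse transcription 30 min at 50 °C, then 2 min at 94 °C. Normalized to β-actin; semi-quantitative.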"}}, "note": "Calls of active or inactive are those of the source. The calls are words filed in the database; no cut-off is given here.", "data": [{"smiles": "CC(=O)Nc1cn(C)c(C(=O)Nc2cn(C)c(C(=O)Nc3cc(C(=O)Nc4cn(C)c(C(=O)NCCC(=O)Nc5cn(C)c(C(=O)Nc6cn(C)c(C(=O)NCC[C@@H](N)C(=O)Nc7cc(C(=O)Nc8cc(C(=O)NC[C@@H](O)CC(=O)Nc9cc(C(=O)Nc%10cn(C)c(C(=O)Nc%11cc(C(=O)Nc%12cc(C(=O)NCCC(=O)NCCCN(C)C)n(C)c%12)n(C)c%11)n%10)n(C)c9)n(C)c8)n(C)c7)n6)n5)n4)n(C)c3)n2)n1.Cl.Cl", "values": [{"measurement": "Activity", "setting": "dsDNA", "value": "Active"}, {"measurement": "inhibition at 1.5 µM", "setting": "SGC-7901 [1]", "value": 85.7, "unit": "%"}, {"measurement": "Activity", "setting": "SGC-7901 [2]", "value": 0.92, "unit": "%"}, {"measurement": "Activity", "setting": "SGC-7901 [3]", "value": 41.7, "unit": "%"}, {"measurement": "Activity", "setting": "SGC-7901 [4]", "value": 1.83, "unit": "%"}, {"measurement": "Activity", "setting": "A549 [5]", "value": 22.7, "unit": "%"}, {"measurement": "Activity", "setting": "A549 [6]", "value": 19.6, "unit": "%"}, {"measurement": "Activity", "setting": "SGC-7901 [7]", "value": "Dose-dependent effect"}, {"measurement": "Activity", "setting": "SGC-7901 [8]", "value": "Active"}]}]}
